Rows were chosen to be rich in hits. Some 2.7% of all compounds tested hit in one or more screens of this group.
OXTR potentiate: potentiators of human oxytocin receptor; P30559; 0.061% of 320,000 active; activation, % at 3 µM; CHO-OTR cells, Fluo-8 calcium fluorescence, potentiator mode; 0% = oxytocin EC15, 100% = EC100;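 active means activation above that plate's cutoff, the mean activation of tested compounds plus 3 SD, cut at about 6.6% in these data, passing the limit was not always enough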;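 further: 100% uses oxytocin at 75 nM as the full agonist control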
Target sequence (P30559 whole entry, looked up): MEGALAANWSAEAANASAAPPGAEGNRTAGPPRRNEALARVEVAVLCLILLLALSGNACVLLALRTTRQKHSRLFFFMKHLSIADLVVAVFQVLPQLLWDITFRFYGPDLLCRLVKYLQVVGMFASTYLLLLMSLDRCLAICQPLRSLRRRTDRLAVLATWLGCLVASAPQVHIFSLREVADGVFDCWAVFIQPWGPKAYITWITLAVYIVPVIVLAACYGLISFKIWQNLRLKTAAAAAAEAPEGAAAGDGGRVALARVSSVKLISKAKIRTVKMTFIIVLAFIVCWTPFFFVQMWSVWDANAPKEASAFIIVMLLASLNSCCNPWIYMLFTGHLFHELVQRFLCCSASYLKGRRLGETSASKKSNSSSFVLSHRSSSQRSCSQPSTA
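System: human OTR in CHO cells; Also added: sub-maximal oxytocin, roughly EC15; Timing: compound 6 min at room temperature before oxytocin, 100 s read; Technique: Fluo-8 intracellular calcium fluorescence, ex 470-495, em 515-575 nm; Controls: oxytocin EC15 low and EC100 high; Replication: singlicate.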
OX1R antag-1: human HCRTR1 antagonism. CHO/OX1R cells, Fluo-8 calcium fluorescence, orexin A. inhibition, % at 5 µM. 0.43% of 330,000 active. AID 434989;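 active means inhibition above its plate's threshold, mean inhibition of all tested compounds on the plate plus 3 SD, cut at about 37% in these data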;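 further: 0% = orexin A challenge wells and 100% = SB-334867-A antagonist wells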
OX1R antag-2: OX1R (human) antagonism | 1.8% of 330,000 active | AID 485270 | OX1R-expressing cells, FRET antagonist read-out | inhibition, % at 6.6 µM; in the data active means inhibition mostly above about 38%, no sharp cut-off; inactive means mostly below about 40%;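 further: 0% = agonist challenge alone and 100% = reference antagonist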
CHO parental Ca: signal in parental CHO cells, OX1R antagonist counter-screen; 0.63% of 330,000 active; parental CHO-K1, ATP-induced calcium, Fluo-8 fluorescence; AID 463079; inhibition, % at 5.6 µM;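 active means inhibition above that plate's mean sample inhibition plus 3 SD, cut at about 26% in these data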;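 further: 0% = ATP-challenged DMSO wells and 100% = DMSO wells without ATP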
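Test system: untransfected parental CHO cell line. Compound: one dose, 5.6 µM nominal. Detection: intracellular calcium via Fluo-8 no-wash fluorescent dye. Measure: % inhibition. Benchmarks: ATP-challenged DMSO wells low, unchallenged DMSO wells high.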
V1aR counter: activates human V1a receptor in oxytocin agonist counter-screen; P37288; activation, % at 3 µM; CHO-V1R cells, Fluo-8 calcium fluorescence, agonist mode; 0% DMSO, 100% 3 nM vasopressin; 0.25% of 320,000 active;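 active means activation above the mean activation of all tested compounds plus 3 SD, per screening run, cut at about 20% in these data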;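 further: signal is peak over basal fluorescence ratio across a 100 second FLIPR read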
OXTR ag: activates the human oxytocin receptor; P30559; CHO-OTR cells, Fluo-8 calcium fluorescence; normalized: DMSO 0%, oxytocin 100%; activation, % at 3 µM; 0.32% of 320,000 active;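 active means activation above the mean of all tested compounds plus 3 SD, cutoff set per screening run, cut at about 20% in these data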;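 further: peak over basal fluorescence ratio from a 100 s FLIPR kinetic read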
An asterisk follows results filed as active.

Results for O=C(Nc1ccccc1C(=O)NCCN1CCOCC1)c1cccc([N+](=O)[O-])c1 ?
OXTR potentiate: 2.5; OX1R antag-1: -22.2; OX1R antag-2: 32.0; CHO parental Ca: -25.2; V1aR counter: 0.3; OXTR ag: -0.2

Results for O=[N+]([O-])c1cc(Cl)ccc1N1CCCC1 ?
OXTR potentiate: -2.2; OX1R antag-1: -1.9; OX1R antag-2: 6.4; CHO parental Ca: -3.6; V1aR counter: 0.1; OXTR ag: -1.7

Results for COC(=O)[C@H](CC(C)C)NC(=O)Nc1ccccc1F ?
OXTR potentiate: -5.1; OX1R antag-1: -16.0; OX1R antag-2: 11.3; CHO parental Ca: -4.0; V1aR counter: -0.6; OXTR ag: 0.2

What do the screens show for `C/C(=N/N1CCN(c2ccccn2)CC1)c1cccc([N+](=O)[O-])c1`?
OXTR potentiate: -9.0; OX1R antag-1: -12.5; OX1R antag-2: 7.8; CHO parental Ca: -5.2; V1aR counter: 0.3; OXTR ag: -0.6

Results for Cc1ccc(OC(C)C(=O)Nc2ccc(S(=O)(=O)Nc3nccs3)cc2)cc1 (stereo unspecified) ?
OXTR potentiate: 0.2; OX1R antag-1: 10.0; OX1R antag-2: 1.3; CHO parental Ca: 6.9; V1aR counter: 1.2; OXTR ag: 1.4

How did OCCSc1nc(-c2ccccc2)nc2ccc(F)cc12 do in these assays?
OXTR potentiate: -0.4; OX1R antag-1: -15.0; OX1R antag-2: 47.2*; CHO parental Ca: -16.8; V1aR counter: 1.0; OXTR ag: -0.6

What do the screens show for `COc1cc(/C=C/C(=O)OCC(=O)N2c3ccccc3NC(=O)C2(C)C)cc(OC)c1OC`?
OXTR potentiate: -5.0; OX1R antag-1: 12.1; OX1R antag-2: 38.6*; CHO parental Ca: -7.5; V1aR counter: 4.1; OXTR ag: 0.4

Results for Cc1cc(NC(=O)CSc2ccc(-c3ccc(Br)cc3)nn2)no1 ?
OXTR potentiate: -3.1; OX1R antag-1: -12.6; OX1R antag-2: 10.3; CHO parental Ca: -7.1; V1aR counter: -0.4; OXTR ag: -2.1

What do the screens show for `O=C(OCC(=O)N1CCCC1=O)c1cccc([N+](=O)[O-])c1`?
OXTR potentiate: 1.6; OX1R antag-1: -19.4; OX1R antag-2: 47.9*; CHO parental Ca: -3.8; V1aR counter: 0.8; OXTR ag: 1.5

How did Cc1cc(C)n2nc(-c3sccc3-n3cccc3)cc2n1 do in these assays?
OXTR potentiate: -0.7; OX1R antag-1: -23.7; OX1R antag-2: 40.3; CHO parental Ca: -33.6; V1aR counter: -1.5; OXTR ag: -2.7

How did COc1ccc(NC(=O)c2cc(-c3ccco3)on2)cc1 do in these assays?
OXTR potentiate: -11.2; OX1R antag-1: 4.8; OX1R antag-2: 15.1; CHO parental Ca: 63.5*; V1aR counter: -0.3; OXTR ag: 0.2

How did COc1cccc2c(=O)cc(C)n(CC(=O)Nc3ccc(C)c(C)c3)c12 do in these assays?
OXTR potentiate: -9.1; OX1R antag-1: -0.9; OX1R antag-2: 49.3*; CHO parental Ca: 47.4*; V1aR counter: 11.3; OXTR ag: 18.0

What do the screens show for `COc1cc2c(cc1OC)C(c1cc3cccc(C)c3[nH]c1=O)N(C(=O)c1ccco1)CC2` (stereo unspecified)?
OXTR potentiate: -0.4; OX1R antag-1: -40.4; OX1R antag-2: 34.4; CHO parental Ca: -28.2; V1aR counter: 2.0; OXTR ag: 0.5

What do the screens show for `CCS(=O)c1ccccc1C(=O)OCC(=O)Nc1ccc2ccccc2c1` (stereo unspecified)?
OXTR potentiate: -12.2; OX1R antag-1: -10.6; OX1R antag-2: 8.7; CHO parental Ca: 38.8*; V1aR counter: 11.4; OXTR ag: 16.4

What do the screens show for `COc1ccc(C(=O)OCCCc2cc3ccccc3c(=O)o2)cc1`?
OXTR potentiate: -5.7; OX1R antag-1: -4.4; OX1R antag-2: 18.7; CHO parental Ca: -23.5; V1aR counter: 4.0; OXTR ag: 3.8

What do the screens show for `COc1ccc(C(=O)Nc2cccc3cccnc23)cc1OC`?
OXTR potentiate: -4.7; OX1R antag-1: -15.0; OX1R antag-2: 49.1*; CHO parental Ca: -14.6; V1aR counter: -0.1; OXTR ag: -1.8

What do the screens show for `Cc1cccc(NC(=O)c2ccc(S(=O)(=O)N3CCCCC3)cc2)c1`?
OXTR potentiate: -1.7; OX1R antag-1: -10.5; OX1R antag-2: 5.9; CHO parental Ca: -7.1; V1aR counter: 1.8; OXTR ag: 0.3

How did CC(C)/C=C1\CC/C(=C\c2ccc(N(C)C)cc2)C1=O do in these assays?
OXTR potentiate: -16.5; OX1R antag-1: 65.6*; OX1R antag-2: 11.5; CHO parental Ca: 53.1*; V1aR counter: 59.2*; OXTR ag: 69.4*

What do the screens show for `CC(=O)c1cccc(NC(=O)COc2ccc3oc(=O)cc(C)c3c2)c1`?
OXTR potentiate: -9.1; OX1R antag-1: -15.0; OX1R antag-2: 8.7; CHO parental Ca: -0.2; V1aR counter: 4.0; OXTR ag: 5.4

Results for Cc1onc(-c2ccccc2)c1C(=O)NNC(=S)NC(=O)/C=C/c1cccs1 ?
OXTR potentiate: -11.1; OX1R antag-1: -1.8; OX1R antag-2: 4.4; CHO parental Ca: -1.5; V1aR counter: 24.2*; OXTR ag: 29.1*

What do the screens show for `Cc1nonc1C1CCCN1C(=O)c1cc(COc2ccc(F)cc2F)on1` (stereo unspecified)?
OXTR potentiate: -0.6; OX1R antag-1: -22.2; OX1R antag-2: 22.3; CHO parental Ca: -9.2; V1aR counter: 0.5; OXTR ag: 3.2

What do the screens show for `CCOc1c(O)ccc(/C=C2\SC(=S)NC2=O)c1[N+](=O)[O-]`?
OXTR potentiate: -0.5; OX1R antag-1: -23.2; OX1R antag-2: 49.5*; CHO parental Ca: -3.7; V1aR counter: 0.7; OXTR ag: -0.1

Results for COc1ccccc1CC(=O)N(Cc1ccccc1)c1cccc(C)c1 ?
OXTR potentiate: -9.9; OX1R antag-1: -30.9; OX1R antag-2: 17.0; CHO parental Ca: -12.9; V1aR counter: -0.9; OXTR ag: -1.2

What do the screens show for `CCOc1cccc2cc(-c3nnc(NCc4ccco4)s3)c(=O)oc12`?
OXTR potentiate: -11.6; OX1R antag-1: -1.4; OX1R antag-2: 45.7*; CHO parental Ca: -13.0; V1aR counter: -1.4; OXTR ag: 1.6

How did CCOC(=O)N1CCN(C(=O)CSCC(=O)Nc2nc(-c3ccc(-c4ccccc4)cc3)cs2)CC1 do in these assays?
OXTR potentiate: -9.8; OX1R antag-1: 52.8*; OX1R antag-2: 47.9*; CHO parental Ca: 90.8*; V1aR counter: 8.6; OXTR ag: 11.1

How did Cc1cccc(S(=O)(=O)c2c(N)n(Cc3ccco3)c3nc4ccccc4nc23)c1 do in these assays?
OXTR potentiate: -7.5; OX1R antag-1: -6.5; OX1R antag-2: 15.5; CHO parental Ca: -0.1; V1aR counter: 2.4; OXTR ag: 4.6

How did Cc1cccc(CC(=O)N2CCN(C(=O)c3ccco3)CC2)c1 do in these assays?
OXTR potentiate: 2.4; OX1R antag-1: -5.5; OX1R antag-2: 8.4; CHO parental Ca: -1.7; V1aR counter: 0.8; OXTR ag: 1.2

Source: PubChem
